6 compounds from ChEMBL document CHEMBL1144211, “Overcoming hERG issues for brain-penetrating cathepsin S inhibitors: 2-cyanopyrimidines. Part 2” (Bioorg Med Chem Lett, 2008) can be followed below.

Structures are written as SMILES. Where only a bound is given, the exact number is not on record here.

Holding throughout (format): ADME, organism-based
Data set [1] is described as follows: AUC in Sprague-Dawley rat at 10 mg/kg, po. Also noted: dose 10 mg/kg, route oral. The conditions noted are these: plasma.
Data set [2] in a line: Plasma clearance in Sprague-Dawley rat at 1 mg/kg, iv or 10 mg/kg, po.
The nature of data set [3]: Half life in Sprague-Dawley rat at 1 mg/kg, iv. Details: dose 1 mg/kg, route intravenous. The settings on record: in vivo. In outline: (§1)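 PK parameters in male Sprague–Dawley rats after intravenous dosing at 1 mg/kg and after oral dosing. Parameters derived were Vdss, apparent half-life, oral Cmax and estimated bioavailability.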
A short description of data set [4]: Oral bioavailability in Sprague-Dawley rat at 10 mg/kg. The conditions noted are these: in vivo. In outline: as §1
Data set [5] in a line: Plasma concentration in Sprague-Dawley rat at 10 mg/kg, po after 3 hrs. Details: dose 10 mg/kg, route oral. In outline: (§2)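 Sprague–Dawley rats received a single oral dose of 10 mg/kg. Plasma and brain concentrations (nM) were measured at 1 h and 3 h after dosing. Values are means of n = 3.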
A short description of data set [6]: Drug level in Sprague-Dawley rat brain at 10 mg/kg, po after 1 hr. Details: dose 10 mg/kg, route oral. The conditions noted are these: read-out: Drug uptake. In outline: as §2
Data set [7] can be described thus: Plasma concentration in Sprague-Dawley rat at 10 mg/kg, po after 1 hr. Details: dose 10 mg/kg, route oral. In outline:
as §2

Data set [8] in a line: Drug level in Sprague-Dawley rat brain at 10 mg/kg, po after 3 hrs. Also noted: dose 10 mg/kg, route oral. The conditions noted are these: read-out: Drug uptake. An outline of the steps:
as §2

A short description of data set [9]: Volume of distribution at steady state in Sprague-Dawley rat at 1 mg/kg, iv. Details: dose 1 mg/kg, route intravenous. The conditions noted are these: in vivo, read-out: Vdss. An outline of the steps:
as §1

The nature of data set [10]: Cmax in Sprague-Dawley rat at 10 mg/kg, po. The conditions noted are these: in vivo. Also noted: dose 10 mg/kg, route oral. In outline: as §1

The term AUC denotes concentration integrated over time. Lower therefore signals low exposure. One may read the half-life as the time in which the quantity being followed falls by half. Lower therefore signals fast loss. As usually defined, the bioavailability is dose-corrected exposure relative to a reference, in per cent. What is called Cmax is the highest concentration seen after dosing. `CNC(=O)c1c(NCC2CCC3(CCC3)CC2)nc(C#N)nc1OCCO` yielded an area under the curve (AUC) in data set [1] of 2.5 µM·h. Moreover, the clearance in data set [2] is 25 mL/min/kg. The compound further showed a half-life in data set [3] of 1.5 h. The bioavailability in [4] came out at 14%. Further, the concentration at 3 h in data set [5] worked out at 170 nM; in data set [8], 849 nM. The concentration at 1 h in data set [6] was 692 nM; in data set [7], 283 nM. In addition, the Vd in data set [9] was determined as 1.2 L/kg. In data set [10], this compound had a Cmax of 907 nM.
As for `CNC(=O)c1c(NCC2CCC3(CCC3)CC2)nc(C#N)nc1OCC1CCN(C(C)C)CC1`, the exposure (AUC) in data set [1] is 8.08 µM·h. For the same compound, the clearance in data set [2] is 10 mL/min/kg. The same compound had a half-life in data set [3] of 11.8 h. In addition, in [4], the bioavailability was determined as 24%. For the same compound, the concentration at 3 h in data set [5] is 381 nM; in [8], 455 nM. Moreover, the concentration at 1 h in [6] turned out to be 67 nM; in data set [7], 191 nM. In addition, the Vd in [9] amounted to 9.3 L/kg. In data set [10], this compound showed a maximum concentration (Cmax) of 298 nM.
Consider `CNC(=O)c1c(NCC2CCC3(CCC3)CC2)nc(C#N)nc1OCC1CCN(C(C)=O)CC1`, for which the concentration at 3 h is 80 nM in [5] and less than 13 nM in data set [8]. Moreover, the concentration at 1 h was 27 nM in [6] and 169 nM in [7].
Regarding `CNC(=O)c1c(NCC2CCC3(CCC3)CC2)nc(C#N)nc1OCC1CCN(C)CC1`, in [1], the AUC was 8.24 µM·h. Further, the clearance in [2] is 18.3 mL/min/kg. The half-life in [3] is 6.7 h. Moreover, the bioavailability in data set [4] is 40%. For the same compound, the results for the concentration at 3 h in data set [5] and in data set [8] were 308 nM and 718 nM, respectively. For the same compound, the concentration at 1 h in [6] is 124 nM; in data set [7] it was 346 nM. Moreover, the Vd in data set [9] stood at 9.8 L/kg. This compound also yielded a Cmax in [10] of 461 nM.
Regarding `CNC(=O)c1c(NCC2CCC3(CCC3)CC2)nc(C#N)nc1OC1CC(C)(C)NC(C)(C)C1`, the concentration at 3 h in data set [5] was found to be 287 nM; in data set [8] it was 164 nM.
As to `CNC(=O)c1c(NCC2CCC3(CCC3)CC2)nc(C#N)nc1OCC1CCNCC1`, the concentration at 3 h in data set [5] is 61 nM; in data set [8], less than 13 nM. Also, the concentration at 1 h is less than 13 nM in [6] and 28 nM in data set [7].
